Test results reported in ChEMBL document CHEMBL1165950, “Design and synthesis of new potent anticancer pyrazoles with high FLT3 kinase inhibitory selectivity” (Bioorg Med Chem, 2010).

Columns and labels:
Format in all cases: functional
[1] = tested on: OVCAR-4; assay: Cytotoxicity against human OVCAR4 cells assessed as cell growth at 0.001 uM after 48 hrs by sulforhodamine B assay; conditions: OVCAR-4, 48 h, read-out: Activity
[2] = tested on: SR; assay: Cytotoxicity against human SR cells assessed as cell growth at 10 uM; conditions: read-out: Activity
Outline: (§1)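 NCI-60 screen: cells grown in RPMI 1640 with 5% FBS and 2 mM L-glutamine, plated at 5000–40,000 cells/well according to doubling time, and preincubated 24 h at 37 °C, 5% CO2. The single 10 µM dose (DMSO stock) was added, then incubated 48 h. Cells were TCA-fixed and stained with 0.4% SRB, read at 515 nm, and growth % calculated against time-zero and control plates.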

[3] = tested on: PC-3; assay: Growth inhibition of human PC3 cells after 48 hrs by sulforhodamine B assay; conditions: PC-3, 48 h
Outline: (§2)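 NCI 60-cell screen, five-dose mode. Cells grown in RPMI 1640 with 5% FBS and 2 mM L-glutamine and plated at 5000-40,000 cells/well according to doubling time. After 24 h preincubation, a Tz plate was TCA-fixed. Five concentrations (10-fold or 1/2 log dilutions) were applied for 48 h at 37 °C. SRB staining read at 515 nm. IC50 taken from [(Ti-Tz)/(C-Tz)]×100 = 50.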

[4] = tested on: U-251; assay: Cytotoxicity against human U251 cells assessed as cell growth at 100 nM after 48 hrs by sulforhodamine B assay; conditions: U-251, 48 h, read-out: Activity
[5] = tested on: OVCAR-4; assay: Cytotoxicity against human OVCAR4 cells assessed as cell growth at 1 uM after 48 hrs by sulforhodamine B assay; conditions: OVCAR-4, 48 h, read-out: Activity
[6] = tested on: ACHN; assay: Cytotoxicity against human ACHN cells assessed as cell growth at 0.001 uM after 48 hrs by sulforhodamine B assay; conditions: read-out: Activity
Outline: (§3)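 NCI-60 five-dose screen. Cells were grown in RPMI 1640 with 5% FBS and 2 mM L-glutamine, plated at 5000–40,000 cells/well and preincubated for 24 h. Time-zero plates were TCA-fixed. DMSO-solubilized drug was added at five concentrations (10-fold or ½-log serial dilutions) for 48 h at 37 °C, 5% CO2. Cells were TCA-fixed, stained with 0.4% SRB and read at 515 nm. Percent growth used time-zero, control and test absorbances.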

[7] = tested on: UO-31; assay: Cytotoxicity against human UO31 cells assessed as cell growth at 100 nM after 48 hrs by sulforhodamine B assay; conditions: UO-31, 48 h, read-out: Activity
[8] = tested on: SF-268; assay: Cytotoxicity against human SF268 cells assessed as cell growth at 0.01 uM after 48 hrs by sulforhodamine B assay; conditions: SF-268, 48 h, read-out: Activity
[9] = tested on: BT-549; assay: Cytotoxicity against human BT549 cells assessed as cell growth at 1 uM after 48 hrs by sulforhodamine B assay; conditions: BT-549, 48 h, read-out: Activity; outline: as §3
[10] = tested on: SF-539; assay: Cytotoxicity against human SF539 cells assessed as cell growth at 0.001 uM after 48 hrs by sulforhodamine B assay; conditions: SF-539, 48 h, read-out: Activity
[11] = tested on: COLO 205; assay: Cytotoxicity against human COLO205 cells assessed as cell growth at 10 uM after 48 hrs by sulforhodamine B assay; conditions: COLO 205, 48 h, read-out: Activity
[12] = tested on: Malme-3M; assay: Cytotoxicity against human MALME-3M cells assessed as cell growth at 10 uM; conditions: read-out: Activity; outline: as §1
[13] = tested on: U-251; assay: Cytotoxicity against human U251 cells assessed as cell growth at 10 uM after 48 hrs by sulforhodamine B assay; conditions: U-251, 48 h, read-out: Activity
[14] = tested on: TK-10; assay: Cytotoxicity against human TK10 cells assessed as cell growth at 0.01 uM after 48 hrs by sulforhodamine B assay; conditions: TK-10, 48 h, read-out: Activity
[15] = tested on: RXF 393; assay: Cytotoxicity against human RXF393 cells assessed as cell growth at 0.01 uM after 48 hrs by sulforhodamine B assay; conditions: RXF 393, 48 h, read-out: Activity
[16] = Cytotoxicity against human Hs 578T cells assessed as cell growth at 10 uM; conditions: read-out: Activity
Outline: (§4)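 Single-dose NCI-60 screen at 10 µM. Cells were grown in RPMI 1640 with 5% FBS and 2 mM L-glutamine, then treated for 48 h at 37 °C. Protein was measured by SRB staining with absorbance at 515 nm. Percentage growth was recorded, and inhibition percentage was calculated as 100 minus growth percentage.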

[17] = tested on: A498; assay: Cytotoxicity against human A498 cells assessed as cell growth at 100 nM after 48 hrs by sulforhodamine B assay; conditions: A498, 48 h, read-out: Activity; outline: as §3
[18] = tested on: BT-549; assay: Cytotoxicity against human BT549 cells assessed as cell growth at 100 nM after 48 hrs by sulforhodamine B assay; conditions: BT-549, 48 h, read-out: Activity; outline: as §3
[19] = tested on: SK-MEL-2; assay: Cytotoxicity against human SK-MEL-2 cells assessed as cell growth at 100 nM after 48 hrs by sulforhodamine B assay; conditions: SK-MEL-2, 48 h, read-out: Activity
[20] = tested on: EKVX; assay: Cytotoxicity against human EKVX cells assessed as cell growth at 10 uM after 48 hrs by sulforhodamine B assay; conditions: read-out: Activity
[21] = tested on: T47D; assay: Growth inhibition of human T47D cells after 48 hrs by sulforhodamine B assay; outline: as §2
[22] = tested on: NCI-H322M; assay: Cytotoxicity against human NCI-H322M cells assessed as cell growth at 0.001 uM after 48 hrs by sulforhodamine B assay; conditions: read-out: Activity
[23] = tested on: CCRF-CEM; assay: Cytotoxicity against human CCRF-CEM cells assessed as cell growth at 1 uM after 48 hrs by sulforhodamine B assay; conditions: read-out: Activity; outline: as §3
[24] = tested on: U-251; assay: Cytotoxicity against human U251 cells assessed as cell growth at 0.001 uM after 48 hrs by sulforhodamine B assay; conditions: U-251, 48 h, read-out: Activity
[25] = tested on: ACHN; assay: Cytotoxicity against human ACHN cells assessed as cell growth at 10 uM after 48 hrs by sulforhodamine B assay; conditions: read-out: Activity; outline: as §3
[26] = tested on: NCI-H322M; assay: Growth inhibition of human NCI-H322M cells after 48 hrs by sulforhodamine B assay; conditions: for CC50: read-out: LC50 (the source's name); outline: as §2
[27] = tested on: IGROV-1; assay: Cytotoxicity against human IGROV1 cells assessed as cell growth at 1 uM after 48 hrs by sulforhodamine B assay; conditions: IGROV-1, 48 h, read-out: Activity
[28] = tested on: DU-145; assay: Growth inhibition of human DU145 cells after 48 hrs by sulforhodamine B assay; conditions: DU-145, 48 h
Outline: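 NCI five-dose SRB assay in RPMI 1640 with 5% FBS and 2 mM L-glutamine. Cells were preincubated 24 h, then exposed 48 h at 37 °C to five concentrations (10-fold or half-log serial dilutions from DMSO stocks). TCA fixation, SRB staining, and absorbance at 515 nm followed. IC50 was taken where [(Ti−Tz)/(C−Tz)]×100 = 50, with Tz as time-zero cell density.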

[29] = tested on: A498; assay: Cytotoxicity against human A498 cells assessed as cell growth at 10 uM; conditions: read-out: Activity; outline: as §4
[30] = tested on: UACC-257; assay: Cytotoxicity against human UACC257 cells assessed as cell growth at 0.01 uM after 48 hrs by sulforhodamine B assay; conditions: UACC-257, 48 h, read-out: Activity

SMILES	growth at 0.001 µM [1] [%]	growth at 10 µM [2] [%]	GI50 [3] [µM]	LC50 (concentration giving 50% net cell kill) [3] [µM]	TGI [3] [µM]	growth at 0.1 µM [4] [%]	growth at 1 µM [5] [%]	growth at 0.001 µM [6] [%]	growth at 0.1 µM [7] [%]	growth at 0.01 µM [8] [%]	growth at 1 µM [9] [%]	growth at 0.001 µM [10] [%]	growth at 10 µM [11] [%]	growth at 10 µM [12] [%]	growth at 10 µM [13] [%]	growth at 0.01 µM [14] [%]	growth at 0.01 µM [15] [%]	growth at 10 µM [16] [%]	growth at 0.1 µM [17] [%]	growth at 0.1 µM [18] [%]	also measured
COc1cc(C)cc(-c2nn(CC#N)cc2-c2ccc(-c3cccc(C(C)=O)c3)nc2)c1	99	18.4	3.45	> 100	> 100	95	19	93	79	94	5	94	-62	60.5	-37	100	89	32	53	85	growth at 0.1 µM [19]: 88%; growth at 10 µM [20]: -10%; GI50 [21]: 2.23 µM; LC50 [21]: > 100 µM; TGI [21]: 8.23 µM; growth at 0.001 µM [22]: 94%; growth at 1 µM [23]: 13%; growth at 0.001 µM [24]: 98%; growth at 10 µM [25]: 4%; GI50 [26]: 4.36 µM; TGI [26]: 50.8 µM; CC50 [26]: > 100 µM; growth at 1 µM [27]: 1%; GI50 [28]: 1.98 µM; LC50 [28]: > 100 µM; TGI [28]: 4.95 µM; growth at 10 µM [29]: 19.7%; growth at 0.01 µM [30]: 85%
COc1cc(C)cc(-c2nn(CC#N)cc2-c2ccnc(-c3ccc(N(C)C)cc3)c2)c1	106	9.06	0.363	> 100	> 100	16	21	95	39	90	-10	102	-61	82	-32	119	103	31.6	-8	66	growth at 0.1 µM [19]: 50%; growth at 10 µM [20]: 23%; GI50 [21]: 0.475 µM; LC50 [21]: > 100 µM; TGI [21]: 17.3 µM; growth at 0.001 µM [22]: 99%; growth at 1 µM [23]: 16%; growth at 0.001 µM [24]: 94%; growth at 10 µM [25]: -18%; TGI [26]: > 1 µM; CC50 [26]: > 100 µM; growth at 1 µM [27]: 5%; GI50 [28]: 0.319 µM; LC50 [28]: > 100 µM; TGI [28]: 1.11 µM; growth at 10 µM [29]: 4.2%; growth at 0.01 µM [30]: 91%
COc1cc(C)cc(-c2c(-c3ccnc(-c4ccc(C(C)=O)cc4)c3)cnn2CC#N)c1	102	25	3.59	> 100	> 100	89	27	100	78	96	17	92	-67	103	13	100	101	88.5	65	82	growth at 0.1 µM [19]: 103%; growth at 10 µM [20]: 46%; GI50 [21]: 2.42 µM; LC50 [21]: > 100 µM; TGI [21]: 8.02 µM; growth at 0.001 µM [22]: 102%; growth at 1 µM [23]: 12%; growth at 0.001 µM [24]: 104%; growth at 10 µM [25]: 24%; GI50 [26]: > 100 µM; TGI [26]: > 100 µM; CC50 [26]: > 100 µM; growth at 1 µM [27]: 23%; GI50 [28]: 3.42 µM; LC50 [28]: > 100 µM; TGI [28]: > 100 µM; growth at 10 µM [29]: 83%; growth at 0.01 µM [30]: 81%
COc1cc(C)cc(-c2c(-c3ccnc(-c4ccc(N(C)C)cc4)c3)cnn2CC#N)c1	92	-6.91	0.0523	> 100	> 100	6	31	98	45	29	-29	104	4	103	6	75	84	30.8	10	-18	growth at 0.1 µM [19]: 14%; growth at 10 µM [20]: 2%; GI50 [21]: 0.056 µM; LC50 [21]: > 100 µM; TGI [21]: > 100 µM; growth at 0.001 µM [22]: 97%; growth at 1 µM [23]: 6%; growth at 0.001 µM [24]: 95%; growth at 10 µM [25]: 16%; GI50 [26]: 0.331 µM; TGI [26]: > 100 µM; CC50 [26]: > 100 µM; growth at 1 µM [27]: 9%; GI50 [28]: 0.113 µM; TGI [28]: 0.334 µM; growth at 10 µM [29]: 21.3%; growth at 0.01 µM [30]: 38%
Cc1cc(O)cc(-c2nn(CC#N)cc2-c2ccnc(-c3ccc(N(C)C)cc3)c2)c1	104	20.5	3.77	> 100	47.2	91	27	94	82	90	4	97	-82	75	-66	107	104	47.7	92	87	growth at 0.1 µM [19]: 112%; growth at 10 µM [20]: -1%; GI50 [21]: 2.59 µM; LC50 [21]: > 100 µM; TGI [21]: 12.4 µM; growth at 0.001 µM [22]: 94%; growth at 1 µM [23]: 13%; growth at 0.001 µM [24]: 101%; growth at 10 µM [25]: -30%; GI50 [26]: 6.08 µM; TGI [26]: 59.8 µM; CC50 [26]: > 100 µM; growth at 1 µM [27]: 24%; GI50 [28]: 2.75 µM; LC50 [28]: 53.2 µM; TGI [28]: 8.57 µM; growth at 10 µM [29]: 51.1%; growth at 0.01 µM [30]: 81%
